Consider 27 molecules from ChEMBL document CHEMBL3875208, “2-Oxoamides based on dipeptides as selective calcium-independent phospholipase A2 inhibitors” (Bioorg Med Chem, 2017).

Structures are written as SMILES.

Assay [1] has as its system Phospholipase A2 group VI, Homo sapiens. The experiment in a line: Inhibition of human calcium-independent group-6A iPLA2 using Triton-X-100/PAPC/arachidonyl-1-14C PAPC substrate mixed micelles by modified dole assay.
Assay [2] shares this test system. The experiment in a line: Inhibition of human calcium-independent group-6A iPLA2 using Triton-X-100/PAPC/arachidonyl-1-14C PAPC substrate mixed micelles at 0.091 mole_fraction by modified dole assay relative to control.
Assay [3] deals with T1, Phospholipase A2 group V (Homo sapiens) (UniProt P39877).
T1 sequence (whole entry): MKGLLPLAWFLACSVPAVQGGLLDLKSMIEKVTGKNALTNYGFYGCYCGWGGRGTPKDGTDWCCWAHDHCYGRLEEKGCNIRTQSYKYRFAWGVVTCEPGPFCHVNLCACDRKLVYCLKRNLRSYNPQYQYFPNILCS
The experiment in a line: Inhibition of human calcium-independent group-5 sPLA2 using Triton-X-100/PAPC/arachidonyl-1-14C PAPC substrate mixed micelles at 0.091 mole_fraction by modified dole assay relative to control. The following applies: in the assay text read “group-5 sPLA2” for “calcium-independent group-5 sPLA2”. Put shortly:
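Human GV sPLA2 activity was measured by modified Dole assay. Inhibitor was added from a 5 mM DMSO stock to give 0.091 mole fraction in substrate, and percent inhibition was recorded.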

Another assay is filed under the species Homo sapiens. Description: Selectivity ratio of XI50 for human group-4 cPLA2 to XI50 for human calcium-independent group-6A iPLA2.
The target in assay [4] is T2, Cytosolic phospholipase A2 (Homo sapiens) (UniProt P47712).
T2 sequence (whole entry): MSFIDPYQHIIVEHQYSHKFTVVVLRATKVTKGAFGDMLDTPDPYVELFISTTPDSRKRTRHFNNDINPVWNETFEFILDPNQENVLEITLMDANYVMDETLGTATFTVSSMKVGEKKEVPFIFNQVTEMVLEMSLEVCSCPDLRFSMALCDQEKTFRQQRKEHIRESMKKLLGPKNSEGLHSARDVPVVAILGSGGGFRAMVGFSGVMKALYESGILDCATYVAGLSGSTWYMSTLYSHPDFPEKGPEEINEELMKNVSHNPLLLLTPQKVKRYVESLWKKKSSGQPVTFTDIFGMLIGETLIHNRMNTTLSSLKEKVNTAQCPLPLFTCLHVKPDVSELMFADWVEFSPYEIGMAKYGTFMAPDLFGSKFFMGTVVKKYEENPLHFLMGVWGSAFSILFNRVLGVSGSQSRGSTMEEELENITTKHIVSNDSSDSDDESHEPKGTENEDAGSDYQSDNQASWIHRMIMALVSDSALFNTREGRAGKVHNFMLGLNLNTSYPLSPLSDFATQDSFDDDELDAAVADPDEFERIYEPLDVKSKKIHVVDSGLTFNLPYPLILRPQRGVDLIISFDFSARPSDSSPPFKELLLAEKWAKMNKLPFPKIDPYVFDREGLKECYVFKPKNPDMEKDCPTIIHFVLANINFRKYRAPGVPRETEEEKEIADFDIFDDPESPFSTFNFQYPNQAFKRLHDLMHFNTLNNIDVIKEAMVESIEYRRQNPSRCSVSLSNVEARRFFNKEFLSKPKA
The experiment in a line: Inhibition of human group-4 cPLA2 using Triton-X-100/PAPC/arachidonyl-1-14C PAPC/PIP2 substrate mixed micelles at 0.091 mole_fraction by modified dole assay relative to control. A digest of the protocol: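 Buffer was 100 mM HEPES pH 7.5 with 90 μM CaCl2, 2 mM DTT and 0.1 mg/ml BSA. Activity was read by modified Dole assay with inhibitor at 0.091 mole fraction, added from a 5 mM DMSO stock, and expressed as percent inhibition.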

The target of assay [5] is T1, Phospholipase A2 group V (Homo sapiens). The experiment in a line: Inhibition of human group-5 sPLA2 using Triton-X-100/PAPC/arachidonyl-1-14C PAPC substrate mixed micelles at 0.091 mole_fraction by modified dole assay relative to control.
Assay [6] concerns Phospholipase A2 group VI, Homo sapiens. Description: Inhibition of human calcium-independent group-6A iPLA2 using substrate mixed micelles at 0.091 mole_fraction by modified dole assay relative to control.

Usually inhibition stands for the drop in the measured response relative to a control, in per cent. Turning to `CCCC[C@H](NC(=O)C(=O)CCCCc1ccc(OC)cc1)C(=O)NCCCC(=O)OC(C)(C)C`, in assay [1], the XI50 (mole fraction) came to 0.007. In addition, the inhibition in assay [2] is more than 95%; in assay [3] it was 44.8%; in assay [4], 52.6%. In the assay filed under Homo sapiens, the Selectivity ratio turned out to be 13.

For the molecule `CCCC[C@H](NC(=O)C(=O)CCCCc1ccc(OC)cc1)C(=O)NCC(=O)NCC(=O)OC(C)(C)C`, the inhibition in assay [5] was less than 25%; in assay [2], 66.5%; in assay [4], 27.1%.

Take `CCCC[C@H](NC(=O)C(=O)CCCCc1ccc2ccccc2c1)C(=O)NCC(=O)O`: the inhibition in assay [5] was less than 25%; in assay [2], less than 25%; in assay [4] it was 43.1%.

As to `CCCC[C@@H](COCC(=O)OC(C)(C)C)NC(=O)C(=O)CCCCc1ccc2ccccc2c1`, the inhibition in assay [2] worked out at 88.4%; in assay [3] it was 63.9%; in assay [4] it was 85.5%.

Regarding `CCCC[C@H](NC(=O)C(=O)CCCCc1ccc(OC)cc1)C(=O)NCCC(=O)OC(C)(C)C`, the inhibition was 32.5% in assay [5], 83.1% in assay [2] and 37.8% in assay [4].

As to `CCCC[C@H](NC(=O)C(=O)CCCCc1ccc(OC)cc1)C(=O)N[C@@H](C)C(=O)OC(C)(C)C`, the inhibition in assay [2] amounted to 87.5%; in assay [3], 46.6%; in assay [4] it was 57.4%.

For `CCCC[C@H](NC(=O)C(=O)CCCCc1ccc(OC)cc1)C(N)=O`, the inhibition in assay [2] was determined as 66.2%; in assay [3], 31.1%; in assay [4], 29.3%.

For the molecule `CCCC[C@H](NC(=O)C(=O)CCCCc1ccc2ccccc2c1)C(=O)NCC(=O)OCC`, the inhibition worked out at 54.4% in assay [5], 77.1% in assay [2] and 70.5% in assay [4].

On to `CCCC[C@@H](COCC(=O)OC(C)(C)C)NC(=O)C(=O)CCCCc1ccc(OC)cc1`, for which the inhibition in assay [2] was determined as 93.6%.

Regarding `CCCC[C@H](NC(=O)C(=O)CCCCc1ccc(OC)cc1)C(=O)N[C@H](C)C(=O)OC(C)(C)C`, the inhibition in assay [2] amounted to 87.1%; in assay [3] it was 49.9%; in assay [4], 73.4%.

Turning to `CCCC[C@H](NC(=O)C(=O)CCCCc1ccc(OC)cc1)C(=O)NCC(=O)OCc1ccccc1`, the figures for the inhibition in assay [5], in assay [2] and in assay [4] were less than 25%, more than 95% and 52.3%, respectively. Also, in assay [1], the XI50 (mole fraction) was found to be 0.026.

Regarding `COc1ccc(CCCCC(=O)C(=O)N[C@@H](CC(C)C)C(=O)NCCCC(=O)OC(C)(C)C)cc1`, the inhibition in assay [5] is less than 25%; in assay [2], 92.8%; in assay [4], 58%.

Regarding `CCCC[C@H](NC(=O)C(=O)CCCCc1ccc(OC)cc1)C(=O)OC(C)(C)C`, the results for the inhibition in assay [2], in assay [3] and in assay [4] were 60%, 60.6% and 85.7%, respectively.

Consider `CCCC[C@@H](NC(=O)C(=O)CCCCc1ccc(OC)cc1)C(=O)NCC(=O)OC(C)(C)C`, for which, in assay [1], the XI50 (mole fraction) came out at 0.04. The inhibition was more than 95% in assay [2], 39.3% in assay [3] and 68% in assay [4].

With `CCCCC/C=C\C/C=C\C/C=C\C/C=C\CCCC(=O)C(F)(F)F`, the XI50 (mole fraction) in assay [6] worked out at 0.028.

For `CCCC[C@H](NC(=O)C(=O)CCCCc1ccccc1)C(=O)NCC(=O)O`, the inhibition in assay [5], in assay [2] and in assay [4] was less than 25% each time.

For the molecule `COc1ccc(CCCCC(=O)C(=O)N[C@@H](CC(C)C)C(=O)NCC(=O)OC(C)(C)C)cc1`, the XI50 (mole fraction) in assay [1] was found to be 0.024. Further, the inhibition in assay [2] was more than 95%; in assay [3], 40.8%; in assay [4], 51.6%.

Consider `CCCC[C@H](NC(=O)C(=O)CCCCc1ccccc1)C(=O)NCC(=O)OC(C)(C)C`, for which the inhibition in assay [2] came out at 91.1%; in assay [3] it was 43.4%; in assay [4], 46.9%.

As for `CCCC[C@H](NC(=O)C(=O)CCCCc1ccc2ccccc2c1)C(=O)NCC(=O)OC(C)(C)C`, the inhibition in assay [2] worked out at 89.1%; in assay [3] it was 44.8%; in assay [4] it was 57.5%.

As to `CCCC[C@@H](COCC(=O)O)NC(=O)C(=O)CCCCc1ccc(OC)cc1`, the inhibition in assay [2] is less than 25%.

On to `CCCC[C@H](NC(=O)C(=O)CCCCc1ccc(OC)cc1)C(=O)NCC(=O)OC(C)(C)C`, for which the figures for the inhibition in assay [5], in assay [2] and in assay [4] were 45.3%, more than 95% and 40.2%, respectively. Also, in assay [1], the XI50 (mole fraction) is 0.012.

`CCCC[C@@H](COCC(=O)OCC)NC(=O)C(=O)CCCCc1ccc(OC)cc1`: the inhibition in assay [2] worked out at 75.2%.

Turning to `CC[C@H](C)[C@H](NC(=O)C(=O)CCCCc1ccc(OC)cc1)C(=O)NCC(=O)OC(C)(C)C`, the inhibition worked out at 81.8% in assay [2], 48.2% in assay [3] and 57.3% in assay [4].

`CCCC[C@H](NC(=O)C(=O)CCCCc1ccc(OC)cc1)C(=O)NCCCCC(=O)OC(C)(C)C`: the figures for the inhibition in assay [5], in assay [2] and in assay [4] were 56.3%, 90.1% and 64.5%, respectively.

Take `CCCC[C@H](NC(=O)C(=O)CCCCc1ccc(OC)cc1)C(=O)NCCCC(=O)OCc1ccccc1`: the inhibition in assay [2] stood at 78.3%; in assay [3], 27.7%; in assay [4], 47.9%.

As for `CCCC[C@@H](COCC(=O)OC(C)(C)C)NC(=O)C(=O)CCCCc1ccccc1`, the inhibition in assay [5] was determined as 57.5%; in assay [2] it was 76%; in assay [4], 82.3%.

`COc1ccc(CCCCC(=O)C(=O)N[C@H](C(=O)NCC(=O)OC(C)(C)C)C(C)C)cc1`: the inhibition is 85.7% in assay [2], 47.1% in assay [3] and 35.4% in assay [4].
